The structures appear in SMILES notation. The source made the active and inactive calls. The rule behind the calls is not given here.

In test [1] the test system is Lytechinus pictus. Briefly: (§1) Antagonistic activity at NAADP receptor in sea urchin egg homogenate assessed as inhibition of NAADP-mediated Ca2+ release using Fluo-3 staining based fluorimetric assay relative to control. It is filed as functional, tissue-based.
Test [2] can be described thus: Displacement of [32P]NAADP from NAADP receptor in sea urchin egg homogenate preincubated 10 mins before [32P]NAADP addition. Type of test: tissue-based, Lytechinus pictus. The gist of the method:
(§2)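 Sea urchin egg homogenate in intracellular-like buffer. Compound in DMSO (final 1% v/v) pre-incubated 10 min at 25°C, then [32P]NAADP added to 0.3 nM. Incubated 30 min, then binding assessed by filtration; concentration range used for displacement curves.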

Test [3] can be described thus: as §1. Type of test: functional, tissue-based, Lytechinus pictus.
Test [4] deals with Lytechinus pictus. Briefly: Noncompetitive inhibition of NAADP receptor in sea urchin egg homogenate assessed as inhibition of NAADP induced Ca2+ release using Fluo-3 staining based fluorimetric assay. It is filed as tissue-based.
Test [5] concerns Lytechinus pictus. In words: Inhibition of cyclic ADP-ribose-induced Ca2+ release in sea urchin Egg homogenate at 100 uM using Fluo-3 staining based fluorimetric assay relative to control; values are per cent of control.
Test [6] has as its system Pancreatic islet. Briefly: (§3) Inhibition of glucose-induced Ca2+ increase in CD1 mouse pancreatic islets preincubated for 30 mins before glucose challenge. It is filed as functional, cell-based. The gist of the method:
(§4)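 Acutely isolated mouse islets loaded with fura-PE3 AM and held in 3 mM glucose. Compound pre-incubated 30 min, then 15 mM glucose added. First peak, oscillation amplitude and plateau measured; concentration-inhibition curve gives IC50.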

Test [7] can be described thus: as §3. It is filed as functional, cell-based. The note with it: CD1, Pancreatic islet. The gist of the method: as §4
The species named for test [8] is Mus musculus. In words: Inhibition of L-type calcium channel in CD1 mouse pancreatic islets at 100 uM in presence of glucose diazoxide and KCl. In a few lines: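 Mouse islets in glucose (10 mM) and diazoxide (100 μM), depolarized with KCl (45 mM) with or without compound (100 μM). Ca2+ transient monitored with fura-PE3.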
Test [9] relates to Lytechinus pictus. Briefly: Inhibition of IP3-induced Ca2+ release in sea urchin Egg homogenate at 100 uM using Fluo-3 staining based fluorimetric assay relative to control; values are per cent of control.
Test [10] can be described thus: Displacement of [32P]NAADP from Egg-binding protein in sea urchin egg homogenate at 6 uM after 10 mins. It is filed as tissue-based, Lytechinus pictus. In a few lines: as §2
Test [11] relates to Lytechinus pictus. Briefly: Antagonistic activity at NAADP receptor in intact sea urchin eggs assessed as Inhibition of NAADP mediated Ca2+ increase at 100 uM using Oregon Green 488-BAPTA Dextran staining based by laser scanning confocal microscopy. It is filed as functional. In a few lines: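 Intact Lytechinus pictus eggs on polylysine-coated coverslips in artificial seawater containing compound. Eggs microinjected with Oregon Green 488 BAPTA Dextran (10 μM). NAADP (100 μM in pipette) pressure-microinjected to 1% egg volume, delivering ~1 μM. Imaged by laser-scanning confocal microscopy, 488 nm excitation, emission 530±15 nm band-pass or 510 nm long-pass.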

For test [12], the species on record is Mus musculus. In words: Binding affinity to NAADP receptor in CD1 mouse pancreatic beta cells assessed as fluorescent labeling of receptor at 60 nM after 30 mins by confocal microscopy. The gist of the method:
(§5)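 Mouse pancreatic beta cells imaged by confocal microscopy, compound excited at 355 nm with emission 415±30 nm. LysoTracker Red (50 nM, 20-40 min; excitation 568 nm, emission >590 nm) used as comparison. Pretreatment with bafilomycin A1 (3 μM, 15 min) or NAADP-acetoxymethyl ester (60 nM, 30 min).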

The species named for test [13] is Mus musculus. In words: Antagonistic activity at NAADP receptor in CD1 mouse pancreatic beta cells assessed as inhibition of NAADP-mediated Ca2+ increase at 125 uM by patch clamp method. It is filed as functional. In a few lines: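 Mouse pancreatic beta cells voltage-clamped with a patch pipette; NAADP delivered through the pipette (50 nM in text, 100 nM in legend). Compound pre-incubated in the bathing solution. Ca2+ increases read as Ca2+-dependent current traces, compared with and without compound in the bath.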

The test system of test [14] is Lytechinus pictus. Briefly: Antagonistic activity at NAADP receptor in sea urchin egg homogenate assessed as inhibition of NAADP-mediated Ca2+ release at 100 uM using Fluo-3 staining based fluorimetric assay relative to control; values are per cent of control.
Test [15] is filed under the species Mus musculus. In words: Binding affinity to NAADP receptor in CD1 mouse pancreatic beta cells assessed as fluorescent labeling of receptor at 60 nM after 30 mins in presence of V-type proton pump inhibitor bafilomycin A1 by confocal microscopy. The gist of the method: as §5
Test [16] deals with Lytechinus pictus. Briefly: Displacement of [32P]NAADP from NAADP receptor in sea urchin egg homogenate after 5 days. Type of test: tissue-based. In a few lines:
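Homogenate pre-incubated 10 min with compound (10 μM) or NAADP (10 nM), then [32P]NAADP added. Samples filtered at time points up to 5 days; dissociation read as recovery of [32P]NAADP binding (100% ≈ 1,500 cpm).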

Test [17] deals with Pancreatic islet. Briefly: Inhibition of glucose induced mitochondrial metabolism in CD1 mouse pancreatic islets assessed as NADH and NADPH levels by fluorescence method. Type of test: functional, cell-based. The gist of the method: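 Mouse islets pre-incubated 60 min at 37°C in 3 mM glucose. NAD(P)H fluorescence (360 nm excitation, >470 nm emission) expressed as percent of basal values within the same islet.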

`CCC(=O)N1N=C(c2ccc(C3=NN(C(=O)CC)[C@H](c4cccc(OC)c4OC)C3)cc2)C[C@H]1c1cccc(OC)c1OC`: the inhibition result with Lytechinus pictus [1] is reported as “Insoluble”.
On to `CS(=O)(=O)N(Cc1ccccc1)c1ccc(C(=O)N/N=C/c2cccc(Oc3ccccc3)c2)cc1`, for which the inhibition entry in the test on Lytechinus pictus [1] is “inactive”.
In the case of `COc1ccc([C@@H]2N[C@H](C(=O)O)Cc3c2[nH]c2ccccc32)cc1CN1CCN(c2ccccc2F)CC1`, the IC50 in [2] came out at 15 µM; in [3], 800 nM.
Take `CCn1c2ccccc2c2cc(NC(=O)CN3CCN(S(=O)(=O)c4ccc(OC)cc4)CC3)ccc21`: the inhibition entry with Lytechinus pictus [1] is “inactive”.
With `COc1ccc([C@H]2N[C@H](C(=O)O)Cc3c2[nH]c2ccccc32)cc1CN1CCN(c2ccccc2F)CC1`, the IC50 stood at 0.0004 µM in [2] and 6 nM in test [3].
Turning to `COc1ccc(S(=O)(=O)N2CCN([C@H](C)C(=O)Nc3ccccc3-c3ccccc3)CC2)cc1`, in the test on Lytechinus pictus [1], the inhibition entry was “inactive”.
Still for that read-out and setting: the value for `CN1C(=O)/C(=C/c2ccccc2Cl)Sc2ccc(C(=O)N3CCN(Cc4ccc5c(c4)OCO5)CC3)cc21` was “inactive”.
Take `Cc1ccc(-c2cc(C(=O)NCC(C)(C)CNC(=O)c3cc(-c4ccc(C)o4)nc4ccccc34)c3ccccc3n2)o1`: in the test on Lytechinus pictus [1], the inhibition entry is “inactive”.
Turning to `CC(C)N(CCCNC(=O)c1ccc2c(c1)N(Cc1c(F)cccc1Cl)C(=O)CS2)Cc1ccccc1`, in the test with Lytechinus pictus [1], the inhibition result is “Active”.
With `CCn1c2ccccc2c2cc(NC(=O)CN3CCN(S(=O)(=O)c4cc(Cl)ccc4Cl)CC3)ccc21`, in the test with Lytechinus pictus [1], the inhibition entry is “inactive”.
With `C[C@@H]1CCc2c(sc(NC(=O)CN3CCN(S(=O)(=O)c4ccc5c(c4)OCCO5)CC3)c2C#N)C1`, the inhibition entry with Lytechinus pictus [1] was “inactive”.
Consider `COc1ccc(C(=O)OCC(=O)c2ccc3c(c2)-c2ccccc2C3)cc1S(=O)(=O)N1CCCc2ccccc21`, for which the inhibition entry in the test with Lytechinus pictus [1] was “Active”.
Still for that read-out and setting: the entry for `Cc1ccc(-n2c(SCC(=O)N/N=C\c3cccc(Oc4ccccc4)c3)nnc2-c2ccc(Cl)cc2)cc1` is “inactive”.
Take `O=C(COC(=O)c1cccc(Oc2ccccc2)c1)COC(=O)c1cccc(Oc2ccccc2)c1`: in the test with Lytechinus pictus [1], the inhibition entry is “inactive”.
With `CN1C(=O)/C(=C/c2ccccc2F)Sc2ccc(C(=O)N3CCN(Cc4ccc5c(c4)OCO5)CC3)cc21`, in the test with Lytechinus pictus [1], the inhibition result is “inactive”.
On to `O=C(COc1ccccc1-c1ccccc1)N1CCN(S(=O)(=O)c2ccc3c(c2)OCCO3)CC1`, for which, in the test with Lytechinus pictus [1], the inhibition result was “inactive”.
As to `CC(C)(c1ccccc1)c1ccc(OC[C@@H](O)CN[C@H](Cc2ccccc2)c2nc(-c3ccccc3)no2)cc1`, in the test with Lytechinus pictus [1], the inhibition result is “inactive”.
Turning to `COc1ccccc1N(C)S(=O)(=O)c1ccc(C(=O)Nc2ccc(N(c3ccccc3)C(C)C)cc2)cc1`, in the test with Lytechinus pictus [1], the inhibition entry is “Active”.
For the compound `COc1cc2c(cc1OC)-c1cc(NCCN3CCN(C(=O)c4ccc(F)cc4)CC3)nc(=O)n1CC2`, the inhibition entry with Lytechinus pictus [1] is “inactive”.
The same measure, in the same setting: the entry for `COc1ccc2[nH]c(C(=O)O)c(CCNC(=O)CO/N=C3/C=C[C@@]4(C)C(=C3)CC[C@@H]3[C@H]4CC[C@]4(C)[C@H]3CC[C@]4(C)O)c2c1` is “Toxic”.
Regarding `NC(=O)c1c(NC(=O)CN2CCN(S(=O)(=O)c3ccc4c(c3)OCCO4)CC2)sc2c1CCCC2`, the inhibition entry in the test with Lytechinus pictus [1] was “inactive”.
Consider `CCN(CC)CCOC(=O)c1ccc(NC(=O)c2cc(-c3cccc4ccccc34)nc3ccccc23)cc1`, for which the inhibition entry in the test with Lytechinus pictus [1] was “inactive”.
`CCN1C(=O)c2ccccc2[C@H]1Nc1ccc(C(=O)N2CCN(C/C=C/c3ccccc3)CC2)cc1`: the inhibition entry with Lytechinus pictus [1] was “inactive”.
With `COc1ccc(C2N[C@H](C(=O)O)Cc3c2[nH]c2ccccc32)cc1CN1CCN(c2ccccc2F)CC1` (some centres not stated), the inhibition result in the test with Lytechinus pictus [4], with Lytechinus pictus [11], in the test listed under Mus musculus [13] and with Lytechinus pictus [16] was “Active” each time. In addition, the level, % of control was 101% with Lytechinus pictus [5] and 87% in the test with Lytechinus pictus [9]. Also, the inhibition entry in the test with Pancreatic islet [6] is “Dose-dependent effect”. In addition, the IC50 in test [7] was 3000 nM; in test [3], 2000 nM. For the same compound, the inhibition entry in the test filed under Mus musculus [8] and with Pancreatic islet [17] was “inactive” each time. In addition, the Ki in test [10] worked out at 6 µM. The outcome in the test filed under Mus musculus [12] and in the test listed under Mus musculus [15] was Active. For the same compound, the residual activity in the test on Lytechinus pictus [14] was determined as 5.4%.
Take `C=C1NN(c2nc(-c3cccc([N+](=O)[O-])c3)cs2)C(=O)/C1=N/Nc1ccc(Cl)cc1C(=O)c1ccccc1`: the inhibition entry in the test with Lytechinus pictus [1] is “Insoluble”.
Regarding `FC(F)(F)c1cccc(N2CCN(Cn3nc(COc4ccccc4)n(-c4ccccc4)c3=S)CC2)c1`, in the test with Lytechinus pictus [1], the inhibition entry was “Toxic”.
